Test results from PMC8923061 (ACS Pharmacology & Translational Science, 2022).
Counter-ions that a name gives are not always drawn. Like-named read-outs stand apart in the source and are kept apart here.

Legend:
[1] = molecular target: CaV3.3 (Homo sapiens, UniProt Q9P0X4); assay: cell-based; assay type: cell-based; conditions: for potentiator activity at CaV3.3: GCaMP6s-CAAX FLIPR, CRC, EC10 KCl
[2] = molecular target: LPA1 receptor (Cricetulus griseus, UniProt G3HUC7); assay type: cell-based, Chinese hamster; conditions: CHOK1/Gα15/GCaMP6s-CAAX
[3] = molecular target: CaV3.1 (Homo sapiens, UniProt O43497); assay type: cell-based; conditions: GCaMP6s-CAAX FLIPR, CRC, low CaCl2
Method in brief: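 HEK293 cells co-expressing CaV3.1, Kir2.3 and GCaMP6s-CAAX in DMEM/F-12 GlutaMAX + 10% FBS + 1.25 μg/mL puromycin. Induced with 1 μg/mL doxycycline, seeded at 16k/well on poly-D-lysine and grown 2 days at 37 °C. Equilibrated ~60 min at room temperature in the dark in buffer (133 mM NaCl, 10 HEPES, 10 glucose, 4 KCl, 1 CaCl2, pH 7.3). Stimulated with 1.5 mM (low) or 5.0 mM (high) CaCl2 on FLIPR Tetra at room temperature; peak over baseline used.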

[4] = molecular target: CaV3.2 (Homo sapiens, UniProt O95180); assay type: cell-based; conditions: GCaMP6s-CAAX FLIPR, CRC, EC10 KCl
Method in brief: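 Inducible HEK293 CaV3.2/Kir2.3/GCaMP6s-CAAX cells, with no antibiotics in assay plates. Doxycycline (1 μg/mL) induction, 16k/well, 2 days at 37 °C, then ~60 min at room temperature in buffer of 133 mM NaCl, 10 HEPES, 10 glucose, 4 KCl, 1 CaCl2, pH 7.3. […] Peak response over baseline after each addition.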

[5] = molecular target: C3a receptor (Cricetulus griseus, UniProt A0A061I1T5); assay type: cell-based, Chinese hamster; conditions: read-out: EC50, increase in fluorescence (C3a receptor); CHOK1/Gα15/GCaMP6s-CAAX
Method in brief: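 CHOK1-Gα15 cells stably expressing GCaMP6s-CAAX, kept in F-12K + 10% FBS with hygromycin (100 μg/mL) and G-418 (700 μg/mL). Seeded at 16k/well and grown 2 days at 37 °C. Buffer was HBSS + 20 mM HEPES + 0.1% fatty-acid-free BSA, pH 7.3; 30 min at 37 °C in the dark. FLIPR Tetra at 37 °C: ex 470-495/em 515-575 nm, 1 Hz, two additions. Agonist was hC3a; antagonist mode used 20 nM hC3a. Peak over baseline, scaled from buffer (0%) to saturating agonist (100%). Four replicates, two experiments.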

CaV3.3, sequence (Q9P0X4 whole entry): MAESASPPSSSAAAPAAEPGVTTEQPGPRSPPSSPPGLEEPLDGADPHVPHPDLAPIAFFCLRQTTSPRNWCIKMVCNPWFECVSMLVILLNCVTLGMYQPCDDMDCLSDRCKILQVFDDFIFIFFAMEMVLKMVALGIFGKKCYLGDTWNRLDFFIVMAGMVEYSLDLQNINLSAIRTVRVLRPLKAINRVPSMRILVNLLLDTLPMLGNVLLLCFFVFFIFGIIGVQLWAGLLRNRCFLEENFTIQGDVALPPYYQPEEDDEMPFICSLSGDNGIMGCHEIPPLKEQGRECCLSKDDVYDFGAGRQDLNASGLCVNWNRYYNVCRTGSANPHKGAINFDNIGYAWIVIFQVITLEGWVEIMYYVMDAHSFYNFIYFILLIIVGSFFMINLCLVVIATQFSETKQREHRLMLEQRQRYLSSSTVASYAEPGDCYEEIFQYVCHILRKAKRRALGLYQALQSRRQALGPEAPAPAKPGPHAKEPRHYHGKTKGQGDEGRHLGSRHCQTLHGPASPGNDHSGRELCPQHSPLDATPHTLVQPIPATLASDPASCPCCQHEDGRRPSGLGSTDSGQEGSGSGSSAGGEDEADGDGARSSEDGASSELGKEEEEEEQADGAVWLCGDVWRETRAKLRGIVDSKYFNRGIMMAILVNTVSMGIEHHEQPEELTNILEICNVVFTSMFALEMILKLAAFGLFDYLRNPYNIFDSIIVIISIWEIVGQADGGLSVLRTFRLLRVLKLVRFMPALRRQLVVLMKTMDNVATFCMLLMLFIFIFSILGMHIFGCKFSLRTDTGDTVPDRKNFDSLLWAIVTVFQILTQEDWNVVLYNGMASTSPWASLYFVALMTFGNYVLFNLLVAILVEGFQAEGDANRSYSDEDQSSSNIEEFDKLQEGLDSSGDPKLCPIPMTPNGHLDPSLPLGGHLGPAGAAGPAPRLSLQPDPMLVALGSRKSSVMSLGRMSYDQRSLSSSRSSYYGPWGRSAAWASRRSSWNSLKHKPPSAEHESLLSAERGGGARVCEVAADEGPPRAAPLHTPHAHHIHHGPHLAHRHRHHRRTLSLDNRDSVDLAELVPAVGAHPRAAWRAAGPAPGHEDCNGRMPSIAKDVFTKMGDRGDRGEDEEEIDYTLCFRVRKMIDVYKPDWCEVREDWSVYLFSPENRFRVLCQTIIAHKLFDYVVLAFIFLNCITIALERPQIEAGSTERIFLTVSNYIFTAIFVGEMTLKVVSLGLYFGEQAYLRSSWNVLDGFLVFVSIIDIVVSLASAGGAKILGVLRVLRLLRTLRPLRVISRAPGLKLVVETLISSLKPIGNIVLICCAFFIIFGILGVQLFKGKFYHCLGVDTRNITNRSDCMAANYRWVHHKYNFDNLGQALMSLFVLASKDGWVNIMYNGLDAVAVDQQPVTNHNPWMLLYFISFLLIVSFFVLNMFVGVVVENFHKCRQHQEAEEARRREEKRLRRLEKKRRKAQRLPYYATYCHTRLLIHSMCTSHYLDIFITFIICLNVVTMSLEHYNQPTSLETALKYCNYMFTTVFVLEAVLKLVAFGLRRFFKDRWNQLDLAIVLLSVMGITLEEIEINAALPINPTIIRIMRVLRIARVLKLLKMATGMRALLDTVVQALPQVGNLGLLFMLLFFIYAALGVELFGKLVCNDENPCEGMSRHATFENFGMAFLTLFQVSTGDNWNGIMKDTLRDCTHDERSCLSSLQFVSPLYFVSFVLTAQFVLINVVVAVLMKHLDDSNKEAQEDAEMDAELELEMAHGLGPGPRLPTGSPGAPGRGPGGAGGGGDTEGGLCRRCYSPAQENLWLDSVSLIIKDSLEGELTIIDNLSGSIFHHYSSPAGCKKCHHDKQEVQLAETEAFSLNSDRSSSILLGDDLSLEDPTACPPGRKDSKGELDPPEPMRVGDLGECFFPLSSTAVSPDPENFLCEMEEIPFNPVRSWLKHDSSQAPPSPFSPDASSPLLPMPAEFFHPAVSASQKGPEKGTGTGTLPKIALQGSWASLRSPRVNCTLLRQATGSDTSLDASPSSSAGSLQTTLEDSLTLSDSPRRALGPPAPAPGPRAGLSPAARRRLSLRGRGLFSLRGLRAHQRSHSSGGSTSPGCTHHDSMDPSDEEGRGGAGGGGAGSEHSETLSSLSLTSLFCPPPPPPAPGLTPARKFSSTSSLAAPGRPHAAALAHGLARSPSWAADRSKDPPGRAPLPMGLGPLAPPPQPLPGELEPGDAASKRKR
LPA1 receptor, sequence (G3HUC7 1-364): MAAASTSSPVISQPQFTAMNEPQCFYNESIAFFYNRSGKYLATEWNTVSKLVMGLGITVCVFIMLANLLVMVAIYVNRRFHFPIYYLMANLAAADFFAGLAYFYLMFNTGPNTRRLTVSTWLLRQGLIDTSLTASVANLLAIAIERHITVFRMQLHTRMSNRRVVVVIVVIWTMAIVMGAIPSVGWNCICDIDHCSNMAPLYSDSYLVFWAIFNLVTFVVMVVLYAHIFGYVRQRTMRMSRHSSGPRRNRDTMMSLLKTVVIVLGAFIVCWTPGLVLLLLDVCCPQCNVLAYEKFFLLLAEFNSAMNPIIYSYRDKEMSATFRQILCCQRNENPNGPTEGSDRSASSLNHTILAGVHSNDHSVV
CaV3.2, sequence (O95180 whole entry): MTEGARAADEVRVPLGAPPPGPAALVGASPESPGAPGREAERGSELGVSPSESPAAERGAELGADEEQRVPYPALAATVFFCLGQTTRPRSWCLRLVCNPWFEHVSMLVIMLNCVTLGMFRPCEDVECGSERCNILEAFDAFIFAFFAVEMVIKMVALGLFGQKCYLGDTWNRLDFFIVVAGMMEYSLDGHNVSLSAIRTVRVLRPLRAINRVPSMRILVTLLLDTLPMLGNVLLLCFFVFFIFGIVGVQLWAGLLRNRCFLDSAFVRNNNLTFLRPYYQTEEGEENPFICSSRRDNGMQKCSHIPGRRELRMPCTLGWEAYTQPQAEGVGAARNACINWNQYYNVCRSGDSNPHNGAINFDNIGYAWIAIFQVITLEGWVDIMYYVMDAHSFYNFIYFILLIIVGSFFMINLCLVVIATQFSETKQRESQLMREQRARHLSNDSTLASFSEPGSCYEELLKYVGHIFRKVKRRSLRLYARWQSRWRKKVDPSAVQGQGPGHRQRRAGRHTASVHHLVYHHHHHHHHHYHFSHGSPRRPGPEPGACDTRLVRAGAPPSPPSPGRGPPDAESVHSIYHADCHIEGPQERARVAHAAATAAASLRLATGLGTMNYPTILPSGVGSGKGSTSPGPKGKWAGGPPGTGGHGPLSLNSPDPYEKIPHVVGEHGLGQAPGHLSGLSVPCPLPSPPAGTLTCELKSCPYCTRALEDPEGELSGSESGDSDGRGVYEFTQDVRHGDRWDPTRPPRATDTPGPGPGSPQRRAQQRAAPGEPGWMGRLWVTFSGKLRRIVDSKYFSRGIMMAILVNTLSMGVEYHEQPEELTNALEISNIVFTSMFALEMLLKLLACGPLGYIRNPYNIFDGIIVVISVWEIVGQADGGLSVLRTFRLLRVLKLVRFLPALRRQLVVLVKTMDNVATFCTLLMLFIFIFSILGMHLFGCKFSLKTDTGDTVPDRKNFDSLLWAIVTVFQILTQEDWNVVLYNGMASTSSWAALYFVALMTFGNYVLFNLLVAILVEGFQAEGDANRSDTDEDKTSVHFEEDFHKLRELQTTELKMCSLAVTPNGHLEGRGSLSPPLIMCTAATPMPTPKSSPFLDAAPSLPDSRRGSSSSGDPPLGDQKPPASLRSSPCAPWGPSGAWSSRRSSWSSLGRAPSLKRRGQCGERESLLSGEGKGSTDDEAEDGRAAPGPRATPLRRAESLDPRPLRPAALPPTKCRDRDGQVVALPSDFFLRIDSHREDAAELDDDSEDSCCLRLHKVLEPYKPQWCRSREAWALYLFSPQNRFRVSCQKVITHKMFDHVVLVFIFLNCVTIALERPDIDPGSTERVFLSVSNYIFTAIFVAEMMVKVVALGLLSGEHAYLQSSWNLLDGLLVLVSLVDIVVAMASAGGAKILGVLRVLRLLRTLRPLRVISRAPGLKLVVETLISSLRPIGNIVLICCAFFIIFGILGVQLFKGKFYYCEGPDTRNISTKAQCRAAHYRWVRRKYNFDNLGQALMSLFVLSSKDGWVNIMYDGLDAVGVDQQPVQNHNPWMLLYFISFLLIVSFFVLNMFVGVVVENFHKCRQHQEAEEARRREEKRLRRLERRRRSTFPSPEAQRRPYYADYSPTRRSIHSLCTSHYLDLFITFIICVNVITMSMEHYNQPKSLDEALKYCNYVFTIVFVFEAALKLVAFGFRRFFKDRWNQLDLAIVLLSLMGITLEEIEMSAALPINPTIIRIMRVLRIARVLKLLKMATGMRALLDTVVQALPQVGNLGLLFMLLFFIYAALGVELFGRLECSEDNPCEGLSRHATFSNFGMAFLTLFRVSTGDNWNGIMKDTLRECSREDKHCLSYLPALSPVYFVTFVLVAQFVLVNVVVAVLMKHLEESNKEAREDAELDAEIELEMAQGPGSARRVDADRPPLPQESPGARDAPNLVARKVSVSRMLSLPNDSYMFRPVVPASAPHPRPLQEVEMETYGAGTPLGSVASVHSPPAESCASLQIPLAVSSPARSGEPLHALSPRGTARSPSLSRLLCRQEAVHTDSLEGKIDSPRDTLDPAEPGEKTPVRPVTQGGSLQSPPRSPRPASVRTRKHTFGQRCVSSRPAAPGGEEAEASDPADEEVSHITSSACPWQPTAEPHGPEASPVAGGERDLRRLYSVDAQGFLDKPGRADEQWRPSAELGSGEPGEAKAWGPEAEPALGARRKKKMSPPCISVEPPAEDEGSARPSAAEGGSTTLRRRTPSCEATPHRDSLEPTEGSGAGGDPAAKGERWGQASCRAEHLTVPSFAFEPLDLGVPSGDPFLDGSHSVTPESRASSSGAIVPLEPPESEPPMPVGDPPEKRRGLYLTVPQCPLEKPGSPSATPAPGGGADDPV

COC(=O)C1=C(C)NC(C)=C(C(=O)OCCN(C)Cc2ccccc2)C1c1cccc([N+](=O)[O-])c1 (centres unmarked) [nicardipine hydrochloride]
IC50 [1]: 2100 nM

Cc1noc(-c2ccc(-c3ccc(CC(=O)O)cc3)cc2)c1NC(=O)O[C@H](C)c1ccccc1 [AM095]
IC50 ([2]; read-out: IC50, block of LPA1-mediated signal, EC80 agonist): 240 ± 20 nM

Fc1ccc(C(c2ccc(F)cc2)N2CCN(C/C=C/c3ccccc3)CC2)cc1 [flunarizine dihydrochloride]
IC50 [1]: 1200 nM

CCOC(=O)Nc1ccc(NCc2ccc(F)cc2)cc1N [retigabine]
IC50 [1]: 9400 nM

CCOC(=O)C1=C(C)NC(C)=C(C(=O)OC)C1c1cccc([N+](=O)[O-])c1 (centres unmarked) [nitrendipine]
IC50 [1]: 18000 nM

C[C@@H](NC(=O)Cc1ccc(C2CC2)cc1)c1ccc(OCC(F)(F)F)cn1 [tta-a2]
effect on KCl-induced CaV3.3-dependent fluorescence signal [1]: blocked | IC50 ([1]; read-out: IC50 against CaV3.3): 53 nM

CCOC(=O)C1=C(N2CCCCC2)C2(CC1=O)C(=O)N=C1C(C)=CC=CN12 (centres unmarked) [SAK3]
potentiator activity at CaV3.3 [1]: neither SAK3 (Figure 3D) nor ST-101 (Supporting Information Figure S3) displayed potentiator activity | potentiator activity at CaV3.1 [3]: neither SAK3 (Figure 3D) nor ST-101 (Supporting Information Figure S3) displayed potentiator activity | potentiator activity at CaV3.2 [4]: neither SAK3 (Figure 3D) nor ST-101 (Supporting Information Figure S3) displayed potentiator activity

lysoPA18:1
EC50 ([2]; read-out: EC50, increase in fluorescence (LPA1 receptor agonist)): 1010 ± 190 nM

CC1=C(C(=O)OC(C)C)C(c2cccc([N+](=O)[O-])c2)C(C(=O)OC2CN(C(c3ccccc3)c3ccccc3)C2)=C(N)N1 (centres unmarked) [azelnidipine]
IC50 [1]: 26000 nM

COC(=O)C1=C(C)NC(C)=C(C(=O)OC(C)(C)CN(C)CCC(c2ccccc2)c2ccccc2)C1c1cccc([N+](=O)[O-])c1 (centres unmarked) [lercanidipine hydrochloride]
IC50 [1]: 410 nM

CC(C)c1ccc(CC(=O)N[C@H](C)c2ccc(OCC(F)(F)F)cn2)cc1 [mk-8998]
IC50 [1]: 37 nM

CN(C)C(=O)C(CCN1CCC(O)(c2ccc(Cl)cc2)CC1)(c1ccccc1)c1ccccc1 [loperamide hydrochloride]
IC50 [1]: 1300 nM

human C3a [hC3a]
EC50 [5]: 4.5 ± 0.5 nM

CCOC(=O)Nc1ccc(NCc2ccc(F)cc2)nc1N [flupirtine maleate]
IC50 [1]: 3500 nM

O=C1N=C2C=CC=CN2C12Cc1ccccc1C2 [ST-101]
potentiator activity at CaV3.3 [1]: neither SAK3 (Figure 3D) nor ST-101 (Supporting Information Figure S3) displayed potentiator activity | potentiator activity at CaV3.1 [3]: neither SAK3 (Figure 3D) nor ST-101 (Supporting Information Figure S3) displayed potentiator activity | potentiator activity at CaV3.2 [4]: neither SAK3 (Figure 3D) nor ST-101 (Supporting Information Figure S3) displayed potentiator activity
